What all share (type): functional, cell-based
The subject of one assay is A-431. Briefly: Cytotoxic effect on A431 cell proliferation after 72 hr. The conditions noted are these: Homo sapiens, A-431, 72 h. An outline of the steps: (§1)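 Human cancer cell lines were exposed to the compound continuously for 72 h, and growth inhibition was measured. IC50 was taken as the concentration that inhibits 50% of cell-line growth.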
For assay [1], the system named is A549. As to the kind of experiment: Compound was tested for its cytotoxicity by inhibiting the growth of A-549 cell line after 72 h. To be noted: Homo sapiens, A549, 72 h.
For assay [2], the system named is A549. Briefly: Concentration of compound that Compound was tested for its cytotoxicity by inhibiting the growth of A-549 cell line after 72 h. To be noted: Homo sapiens, A549, 72 h. An outline of the steps:
as §1

Another assay has as its system MCF7. As to the kind of experiment: Compound was tested for its cytotoxicity by inhibiting the growth of MCF-7 cell line after 72 h. The conditions noted are these: Homo sapiens, MCF7, 72 h.
The test system of assay [3] is A549. Briefly: Concentration of compound that inhibits 50% of growth of Compound was tested for its cytotoxicity by inhibiting the growth of. To be noted: Homo sapiens.

This is an account of results in ChEMBL document CHEMBL1137139, “Synthesis of potent taxoids for tumor-specific delivery using monoclonal antibodies” (Bioorg Med Chem Lett, 2004).

pIC50: −log10 of the molar value.

Usually pIC50 stands for the IC50 on a negative log10 scale, so that one unit is a factor of ten. High values mean a low IC50, low ones a high IC50.

In the case of `CSSCCC(=O)O[C@@H](C(=O)O[C@H]1C[C@@]2(O)[C@@H](OC(=O)c3ccccc3)[C@@H]3[C@]4(OC(C)=O)CO[C@@H]4C[C@H](O)[C@@]3(C)C(=O)[C@H](OC(C)=O)C(=C1C)C2(C)C)[C@H](C=C(C)C)NC(=O)OC(C)(C)C`, the negative logarithm of the IC50 (pIC50) in the assay with A-431 is < 8.52; in the assay on A549 [1], 9.05.
On to `CSSCCC(=O)O[C@H]1C(=O)[C@@]2(C)[C@H]([C@H](OC(=O)c3cccc(Cl)c3)[C@]3(O)C[C@H](OC(=O)[C@H](O)[C@H](C=C(C)C)NC(=O)OC(C)(C)C)C(C)=C1C3(C)C)[C@]1(OC(C)=O)CO[C@@H]1C[C@@H]2O`, for which the negative-log IC50 (pIC50) with A549 [2] is 9.54; in the assay with MCF7 it was 10.10.
As to `CC(=O)O[C@H]1C(=O)[C@@]2(C)[C@H]([C@H](OC(=O)c3cccc(N(C)C)c3)[C@]3(O)C[C@H](OC(=O)[C@H](O)[C@H](C=C(C)C)NC(=O)OC(C)(C)C)C(C)=C1C3(C)C)[C@]1(OC(C)=O)CO[C@@H]1C[C@@H]2O`, the negative-log IC50 (pIC50) in the assay on A549 [1] and with MCF7 was 9.00 throughout.
As for `CSSCCC(=O)O[C@H]1C(=O)[C@@]2(C)[C@H]([C@H](OC(=O)c3cccc(N(C)C)c3)[C@]3(O)C[C@H](OC(=O)[C@H](O)[C@H](C=C(C)C)NC(=O)OC(C)(C)C)C(C)=C1C3(C)C)[C@]1(OC(C)=O)CO[C@@H]1C[C@@H]2O`, the negative logarithm of the IC50 (pIC50) was < 8.52 in the assay on A549 [1] and 8.52 in the assay on MCF7.
Take `CC(=O)O[C@H]1C(=O)[C@@]2(C)[C@H]([C@H](OC(=O)c3cc(F)cc(F)c3)[C@]3(O)C[C@H](OC(=O)[C@H](O)[C@H](C=C(C)C)NC(=O)OC(C)(C)C)C(C)=C1C3(C)C)[C@]1(OC(C)=O)CO[C@@H]1C[C@@H]2O`: the negative logarithm of the IC50 (pIC50) in the assay with A549 [3] was 10.00; with MCF7 it was 10.40.
For the molecule `COc1cccc(C(=O)O[C@H]2[C@@H]3[C@]4(OC(C)=O)CO[C@@H]4C[C@H](O)[C@@]3(C)C(=O)[C@H](OC(=O)CCSSC)C3=C(C)[C@@H](OC(=O)[C@H](O)[C@H](C=C(C)C)NC(=O)OC(C)(C)C)C[C@]2(O)C3(C)C)c1`, the negative-log IC50 (pIC50) in the assay with A549 [1] is 10.00; with MCF7, 10.42.
With `CC(=O)O[C@H]1C(=O)[C@@]2(C)[C@H]([C@H](OC(=O)c3cccc(Cl)c3)[C@]3(O)C[C@H](OC(=O)[C@H](O)[C@H](C=C(C)C)NC(=O)OC(C)(C)C)C(C)=C1C3(C)C)[C@]1(OC(C)=O)CO[C@@H]1C[C@@H]2O`, the pIC50 in the assay on A549 [1] is 10.52; in the assay with MCF7, 10.70.
`COc1cccc(C(=O)O[C@H]2[C@@H]3[C@]4(OC(C)=O)CO[C@@H]4C[C@H](O)[C@@]3(C)C(=O)[C@H](OC(C)=O)C3=C(C)[C@@H](OC(=O)[C@H](O)[C@H](C=C(C)C)NC(=O)OC(C)(C)C)C[C@]2(O)C3(C)C)c1`: the negative logarithm of the IC50 (pIC50) in the assay with A549 [1] was 10.40; in the assay with MCF7, 10.70.
Regarding `CSSCCC(=O)N[C@@H](CC(C)C)[C@@H](O)C(=O)O[C@H]1C[C@@]2(O)[C@@H](OC(=O)c3ccccc3)[C@@H]3[C@]4(OC(C)=O)CO[C@@H]4C[C@H](O)[C@@]3(C)C(=O)[C@H](OC(=O)N3CCOCC3)C(=C1C)C2(C)C`, the values for the pIC50 with A-431 and with A549 [1] were 8.55 and < 8.52, respectively.
On to `CCC(=O)O[C@H]1C(=O)[C@@]2(C)[C@H]([C@H](OC(=O)c3ccccc3)[C@]3(O)C[C@H](OC(=O)[C@H](O)[C@H](CC(C)C)NC(=O)CCSSC)C(C)=C1C3(C)C)[C@]1(OC(C)=O)CO[C@@H]1C[C@@H]2O`, for which the pIC50 in the assay with A-431 and in the assay on A549 [1] was < 8.52 each time.
As for `CSSCCC(=O)O[C@H]1C(=O)[C@@]2(C)[C@H]([C@H](OC(=O)c3cc(F)cc(F)c3)[C@]3(O)C[C@H](OC(=O)[C@H](O)[C@H](C=C(C)C)NC(=O)OC(C)(C)C)C(C)=C1C3(C)C)[C@]1(OC(C)=O)CO[C@@H]1C[C@@H]2O`, the negative logarithm of the IC50 (pIC50) in the assay on A549 [1] is 9.44; in the assay on MCF7 it was 9.82.
With `COc1ccc(OC)c(C(=O)O[C@H]2[C@@H]3[C@]4(OC(C)=O)CO[C@@H]4C[C@H](O)[C@@]3(C)C(=O)[C@H](OC(C)=O)C3=C(C)[C@@H](OC(=O)[C@H](O)[C@H](C=C(C)C)NC(=O)OC(C)(C)C)C[C@]2(O)C3(C)C)c1`, the negative-log IC50 (pIC50) with A549 [1] and in the assay on MCF7 was 10.52 throughout.
On to `COc1ccc(OC)c(C(=O)O[C@H]2[C@@H]3[C@]4(OC(C)=O)CO[C@@H]4C[C@H](O)[C@@]3(C)C(=O)[C@H](OC(=O)CCSSC)C3=C(C)[C@@H](OC(=O)[C@H](O)[C@H](C=C(C)C)NC(=O)OC(C)(C)C)C[C@]2(O)C3(C)C)c1`, for which the pIC50 in the assay on A549 [1] was 10.10; with MCF7, 10.40.
For the molecule `CSSCCC(=O)O[C@H]1C[C@H]2OC[C@@]2(OC(C)=O)[C@H]2[C@H](OC(=O)c3ccccc3)[C@]3(O)C[C@H](OC(=O)[C@H](O)[C@H](C=C(C)C)NC(=O)OC(C)(C)C)C(C)=C([C@@H](O)C(=O)[C@]12C)C3(C)C`, the values for the pIC50 in the assay with A-431 and with A549 [1] were 9.52 and 9.70, respectively.
In the case of `CSSc1cccc(C(=O)O[C@H]2[C@@H]3[C@]4(OC(C)=O)CO[C@@H]4C[C@H](O)[C@@]3(C)C(=O)[C@H](OC(C)=O)C3=C(C)[C@@H](OC(=O)[C@H](O)[C@H](C=C(C)C)NC(=O)OC(C)(C)C)C[C@]2(O)C3(C)C)c1`, the pIC50 in the assay with A-431 and in the assay with A549 [1] was < 8.52 in each case.
